Screen size: about 370,000 compounds; about 2,000 (0.54%) were called active.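 The calls were made as follows: active = inhibition exceeding the mean over every tested compound plus 3 SD (cut at about 30% in these data); inactive = the rest.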 The full list was thinned out, with actives kept by preference.
target: (Lyso)-N-acylphosphatidylethanolamine lipase (Mus musculus) (UniProt Q8VD66); assay: ABHD4 inhibitors, primary screen, biochemical, fluorescence polarization, mouse (AID 720543); settings: purified mABHD4, FP-Rh probe fluorescence polarization; at 8.92 µM; stronger effect = higher value;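 also: 0% = plate median of compound wells and 100% = S159A mutant with DMSO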
Sequence (Q8VD66 whole entry, looked up): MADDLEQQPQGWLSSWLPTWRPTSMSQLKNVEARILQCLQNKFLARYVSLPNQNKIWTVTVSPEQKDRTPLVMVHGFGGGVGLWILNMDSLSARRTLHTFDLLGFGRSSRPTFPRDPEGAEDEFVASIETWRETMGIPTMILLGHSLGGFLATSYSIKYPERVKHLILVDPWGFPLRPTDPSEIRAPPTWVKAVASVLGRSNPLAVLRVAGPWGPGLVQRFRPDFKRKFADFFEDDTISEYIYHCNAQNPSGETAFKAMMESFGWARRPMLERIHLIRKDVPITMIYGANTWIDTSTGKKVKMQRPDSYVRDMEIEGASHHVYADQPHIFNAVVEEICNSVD
Method in brief: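 Test system: mABHD4 protein | Buffer or medium: HEPES pH 7.0 buffer, 150 mM NaCl, 0.01% Pluronic F-127 | Probe or stimulus: FP-Rh fluorescent activity-based probe, added after compound pre-incubation | Timing: Pre-incubation 45 min, probe exposure 60 min, at 25 °C | Technique: Fluorescence polarization, excitation 525 nm, emission 598 nm, BODIPY TMR filters | Repeats: Single well per compound (singlicate)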

inhibition, active:
O=C(c1cccnc1)N(c1cc2sc(=O)oc2c2ccccc12)S(=O)(=O)c1ccccc1 61.7%
COc1cccc(/C=N/Nc2ccc(S(=O)(=O)Nc3ccccc3C(=O)O)cc2[N+](=O)[O-])c1O 70.3%
CN(C)[C@@H]1C(=O)C(C(N)=O)=C(O)[C@@]2(O)C(=O)C3=C(O)c4c(O)ccc(Cl)c4[C@@H](O)[C@H]3C[C@@H]12 55.1%
Cc1ccc(NS(=O)(=O)c2ccc(N/N=C/c3ccccc3OCC(=O)O)c([N+](=O)[O-])c2)c(C)c1 52.1%
COCCOC(=O)c1sc(=S)n(CCOC)c1N 52.1%
Cn1c(SCC(=O)N/N=C/c2ccc(O)c(O)c2)nc2ccccc21 30.7%
O=c1[nH]n(-c2ccc([N+](=O)[O-])cc2)c(=O)c2ccccc12 59.3%
O=c1[nH]c2ccccc2n2c(-c3ccccc3)nnc12 43.1%
Cc1oc2cc(Br)c(O)c(Br)c2c1C(=O)c1ccccc1 44.9%
CC/C(=C(/c1ccccc1)c1ccc(OCC[N+](C)(C)C)cc1)c1ccccc1 30%
CC(C)c1ccc(CC(=O)N2CCC2(C)C(=O)NS(=O)(=O)c2ccc(C(C)(C)C)cc2)cc1 (stereo not drawn) 59%
COc1ccc(Br)cc1/C=N/Nc1ccc(Cl)c(C(=O)O)c1 40.3%
CC(=O)Oc1ccc(N(C(C)=O)S(=O)(=O)c2ccc3ccccc3c2)cc1Br 32.3%
Nc1[nH]c(C(=O)c2ccc(Br)cc2)c(-c2ccc3c(c2)OCO3)c1C(=O)NCCc1c[nH]c2ccccc12 48.9%
C=C1c2c(Cl)ccc(O)c2C(O)=C2C(=O)[C@]3(O)C(O)=C(C(N)=O)C(=O)[C@@H](N(C)C)[C@@H]3[C@@H](O)C12 (stereo partly drawn) 69.7%
O=C(NNc1c2ccccc2nc2ccccc12)c1cc2ccccc2cc1O 31.3%
O=[N+]([O-])c1cc(Cl)cc(/C=N/NC(=S)Nc2cc(S(=O)(=O)N3CCOCC3)ccc2Cl)c1O 32.2%
NC(N)=N/N=C/c1ccc(OCc2ccc(Cl)cc2Cl)cc1 31.7%

inhibition, inactive:
O=C(N/N=C/c1ccc(O)c(O)c1)C1c2ccccc2Oc2ccccc21 26.1%
O=C(CN1CCCCCC1)N1c2ccccc2Sc2ccc(C(F)(F)F)cc21 -5.91%
COC(=O)C[C@@H]1CC[C@H]2[C@@H](COc3ccc(NS(=O)(=O)CC(F)(F)F)cc3C(=O)N2C)O1 10.4%
COC(=O)C1CN(CC(C)C)CCS(=O)(=O)N1Cc1ccc(F)cc1 (stereo not drawn) 0.68%
O=C1CCN(C(=O)Nc2ccccc2)N1 6.15%
CCOC(=O)/C=C/c1ccc(C(F)(F)F)cc1S(=O)(=O)NC(C)(C)C -26.5%
CCN1CCN(C(=O)CN(C)S(=O)(=O)c2ccc3ccccc3c2)CC1 4.18%
CCC(C)[C@@H](C(=O)OC)N(CCc1cn(Cc2ccccc2)nn1)S(=O)(=O)c1ccccc1Br (stereo partly drawn) -6.72%
CCOc1ccccc1C(=O)N1CCC[C@@H]1C(=O)N1CCC[C@H]1C(=O)NCc1ccccc1 1.14%
Cc1ccc(S(=O)(=O)N(C)C)cc1NC(=O)c1n[nH]c(=O)c2ccccc12 -9.11%
CCn1c(SCC(=O)Nc2cccc(F)c2)nnc1-c1cc2cc(Br)ccc2o1 -4.13%
Cc1nc2ccc(C(=O)N3CCN(C(=O)C(C)(C)C)CC3)cc2n1C1CCCC1 -2.14%
CCC(=O)c1c(CC)c2n3c1=CC[C@H]3CC(Br)C=2 (stereo partly drawn) 3.54%
CCOc1cc(C(=O)N2CCc3cc(OC)c(OC)cc3C2)ccc1OC(F)F -1.64%
CCOC(=O)c1csc(NC(=O)C2CCCN(S(=O)(=O)c3ccc(Cl)s3)C2)n1 (stereo not drawn) -51.6%
O=c1c2ccccc2ccc2ccc(P(=O)(O)O)cc12 12%
Cc1ccc(CN2CCCCC(NC(=O)C3CCCCC3)C2=O)cc1 (stereo not drawn) -4.62%
CC(CNc1ccc([N+](=O)[O-])c2cccnc12)Nc1c([N+](=O)[O-])cc(C(F)(F)F)cc1[N+](=O)[O-] (stereo not drawn) 3.66%
O=C1C(=O)N(Cc2ccc(-c3ccsc3)cc2)c2ccc(OC(F)(F)F)cc21 1.83%
CC1CN(Cc2nc3c(c(=O)n(C)c(=O)n3C)n2Cc2cccc(Cl)c2)CC(C)O1 (stereo not drawn) 4.39%
COC(=O)c1ccccc1-n1cc(COC(=O)NCCc2ccccc2)nn1 4.86%
CCCNC(=O)CN(Cc1ccccc1F)S(=O)(=O)c1ccc(C)cc1 -5.78%
CCOc1ccccc1NS(=O)(=O)c1c[nH]c(C(=O)OC)c1 -5.46%
O=C(Nc1cc(S(=O)(=O)Nc2ccc(Cl)cc2)ccc1O)c1ccc(F)cc1F -6.3%
Cc1[nH]nc2c1C(c1ccc(Br)cc1)NC2=O (stereo not drawn) 7.99%
Cc1cc(=O)[nH]c(SCC(=O)Nc2ccc(F)cc2F)n1 2.2%
C=C(C)C1CC23C(=O)C4(C(=O)c5ccccc5)C[C@@]5(C)CCC(CC2C1(C)C)(C4=O)C35OC (stereo partly drawn) -1.09%
CN1C(=O)c2cc(NS(C)(=O)=O)ccc2OC[C@@H]2O[C@@H](CC(=O)NCc3ccc(-c4ccccc4)cc3)CC[C@H]21 3.8%
C#CCN([C@H](C(=O)OC)C(C)CC)S(=O)(=O)c1ccccc1Br (stereo partly drawn) -0.06%
CC(=O)N(c1ccc2oc(=O)sc2c1)S(=O)(=O)c1ccc(C)cc1 7.97%
CNc1[nH]ncc1[N+](=O)[O-] 7.62%
O=C(Nn1c(SCc2ccc([N+](=O)[O-])cc2)nc2ccccc2c1=O)c1ccc(F)cc1 -52.4%
O=C(CSc1nc2c(c(=O)[nH]1)CCCC2)N1CCCCC1 0.85%
COC(=O)[C@H](C(C)C)N1CCc2nnn(Cc3ccc(C)cc3)c2-c2ccccc2S1(=O)=O 8.58%
Clc1ccc2nc(CSc3ccccc3)cn2c1 0.19%
CC1CN(C(=O)c2cccc(NS(=O)(=O)c3ccc(Br)cc3)c2)CC(C)O1 (stereo not drawn) 3.29%
CCC1(CC)NC(=O)N(CC(=O)OCC(=O)Nc2ccc(C(F)(F)F)cc2)C1=O -3.48%
COC(=O)c1cc(N2CCNCC2)nc2ccccc12 1.72%
O=C(O)C1C2CC2CN1C(=O)c1ccc(Cl)cc1Cl (stereo not drawn) 0.74%
COC(=O)c1ccc(COc2cc([N+](=O)[O-])cc3cccnc23)cc1 6.05%
Cc1cc(Cl)c(S(=O)(=O)Nc2ccc3c(c2)OCCO3)cc1OCC(N)=O -2.74%
Cc1cc(C)n2ncc(C(=O)Nc3ccc4c(c3)OCCO4)c2n1 1.04%
O=C(C1CCCO1)N1CCN(S(=O)(=O)c2ccc(Br)cc2)CC1 (stereo not drawn) 1.47%
Cc1nc2sccn2c(=O)c1S(=O)(=O)NCCc1ccccc1 0.82%
CCOC(=O)[C@]12CCC=C1N(Cc1ccccc1)C(=O)[C@H](CC(=O)N1CCCC1)C2 -6.55%
O=C(CSc1nnc(-c2cccc(Cl)c2)n1Cc1ccco1)Nc1ccc(OCc2ccccc2)cc1 4.02%
COCc1cc(N2CCN(C(=O)OC(C)(C)C)C[C@@H]2C)ccc1N1CCN(Cc2ccccc2)[C@H](C)C1 -12.1%
CCCC(=O)N1CCC1(C)C(=O)NS(=O)(=O)c1ccc(Cl)cc1 (stereo not drawn) -1.74%
CO[C@@H]1CN(C)C(=O)c2cc(NC(=O)C3CC3)ccc2OC[C@H](C)N(C(=O)CN2CCOCC2)C[C@@H]1C -0.34%
Cc1ccc(Cn2cc(CN3[C@@H](CC(C)C)COc4ccc(Cl)cc4S3(=O)=O)nn2)cc1 4.37%
COc1ccc(C(CC(=O)c2ccccc2)S(=O)(=O)c2ccccc2)cc1 (stereo not drawn) -2.98%
CCOC(=O)C1CCN(C(=O)C(C)(C)NC(=O)Nc2ccc(F)c(F)c2)CC1 -6.47%
Nc1[nH]c(C(=O)c2ccccc2)c(-c2ccncc2)c1C(=O)NCc1cccc2ccccc12 -0.51%
O=C(NCCCc1ccccc1)[C@H](Cc1ccccc1)NC1(C(=O)NCCc2c[nH]c3ccccc23)CCC1 -14.2%
O=S(=O)([N-]c1nc2ccccc2nc1-[n+]1ccc(Cc2ccccc2)cc1)c1ccc(Br)s1 7.29%
CC12C(=O)N(n3cnnc3)C(=O)C1C1C=CC2C1 (stereo not drawn) -1.34%
CCC1(C)Cc2c(sc3nnn(CC(=O)Nc4ccc(Cl)cc4)c(=O)c23)CO1 (stereo not drawn) -18.9%
Cc1cc(C)cc(NC(=O)N2CCC(N(C)CCC(C)C)CC2)c1 -1.26%
O=C(NC(=S)Nc1ccc(Cl)c(C(=O)O)c1)c1cncc(Br)c1 -0.66%
Cc1cc(=O)n2[nH]c(-c3sccc3-n3c(C)ccc3C)cc2n1 16.4%
CC(=O)Nc1ccc(NC(=O)CSC2=NS(=O)(=O)c3ccccc3N2)cc1 0.67%
CC(C)C(C#CC1CC1)N(Cc1ccc2c(c1)OCO2)C(N)=NC(=O)/C=C/c1cccc(C(F)(F)F)c1 (stereo not drawn) 4.25%
Cn1c(SCC(=O)N2CCOCC2)nnc1-c1ccc(NC(=O)c2ccccc2F)cc1 1.97%
O=C(c1ncn2c1c(=O)[nH]c1ccccc12)N1CCc2ccccc2C1 -9.48%
COc1ccc(C(=O)CSc2nnc(-c3cnccn3)n2-c2ccc(C)cc2)cc1 -7.18%
COCCNC(=O)c1cc2c(Br)ccc(Br)c2nc1N -4.62%
CC(Oc1ccc(Cl)cc1)c1ccnn1S(C)(=O)=O (stereo not drawn) 1.1%
O=C(CSc1nc2ccccc2s1)NN=Cc1ccc(O)cc1O 0.63%
COC(=O)[C@H](C(C)C)N(CCc1cn(Cc2ccccc2)nn1)S(=O)(=O)c1ccc(F)cc1Br -6.45%
CC(C)C(=O)N1c2ccccc2NC2=C(C(=O)CCC2)C1c1ccc(N(C)C)cc1 (stereo not drawn) 7.43%
O=C(Nc1cc(F)cc(F)c1)OC1CCC12CCC(c1ccccc1)CC2 (stereo not drawn) -31.2%
CCCC(=O)N1c2ccc(-c3csc(N)n3)cc2CC1C (stereo not drawn) 6.5%
C/C(=N/N1CCN(Cc2cccc3ccccc23)CC1)c1cccnc1 -2.15%
Cc1ccccc1NC(=O)CSc1ccc2nnc(-c3ccccn3)n2n1 5.22%
N#Cc1ccc(OC[C@@H](O)CN2CCC(C(O)(c3ccccc3)c3ccccc3)CC2)c(F)c1 3.13%
COc1cccc(CNC(=O)[C@H]2CCCN2C(=O)[C@H]2CCCN2C(=O)c2cc(F)cc(F)c2)c1 1.83%
O=C1CC(c2ccc3c(c2)OCO3)N=C2N(CC3CC3)C/C(=C/c3ccccc3)N12 (stereo not drawn) 5.86%
FC(F)(F)c1cccc(NC(=S)OC2CCC23CCC(c2ccccc2)CC3)c1 (stereo not drawn) -21.8%
CCCc1ccc(C(O)c2ncc(-c3cccc(OC)c3)[nH]2)cc1 (stereo not drawn) -9.64%
Cc1ccc(S(=O)(=O)N2CCOCC2)cc1NC(=O)c1ccncc1 -3.76%

Reference: PubChem BioAssay AID720543 (The Scripps Research Institute Molecular Screening Center, 2013)
